# CSC inhib: cancer stem cell inhibition; inhibition, % at 7.5 µM; hit rate 1.1% among 300,000; cancer stem cell-like cells viability, luminescence; AID 2717; in the data active means inhibition above about 75%; inconclusive means no clear call, values can overlap the other calls; tested in HMLE shEcad cells
# Mdm2 MdmX PPI: human Mdm2/MdmX binding inhibition; inhibition, % at 8 µM; SaOS-2 split-luciferase Mdm2/MdmX complementation, luminescence; hit rate 3% among 330,000; AID 485346; O15151+Q00987;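 active means inhibition of at least 50% at 8 µM in the primary screen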
# Beta cell apopt: blocks beta cell apoptosis; INS-1E cytokine-induced death, ATP luminescence, 48 h; percent of positive-control rescue, neutral wells zero; protection from apoptosis, % (no concentration beside the values); hit rate 0.8% among 300,000; AID 435005;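 active means Every replicate reaches about 75%, or at least half do and their mean reaches it too, limit read from the data; inconclusive means At least half of replicates reach the limit but their mean does not; inactive means Under half of replicates reach the limit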;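 further: 0% = cytokine-treated negative control wells and 100% = positive control rescue; higher means more ATP so stronger rescue from cytokine killing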
# Calb FLC: C. albicans growth modulation with fluconazole. growth inhibition, % (no concentration beside the values). hit rate 0.57% among 300,000. C. albicans CaCi-2 (fluconazole-resistant clinical isolate) + fluconazole, Alamar Blue growth, 48 h;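 active means growth inhibition above about 58% in most replicates, limit read from the data, passing the limit was not always enough; inconclusive means exactly half the replicates above a set limit; inactive means most replicates below a set limit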;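 further: all wells also contain fluconazole at 8 µg/ml as a sub-toxic cotreatment; 0% = median of DMSO wells and 100% = median of geldanamycin control wells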
# SKKanGAS inh: blocks kanamycin growth of S. pyogenes SKKanGAS strain. inhibition, % at 7.5 µM. BacTiter-Glo, 6 h. AID 1662. hit rate 1.3% among 300,000;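 active means mean replicate score, as percent of positive control median, at least 50; inconclusive means mean below 50 but one replicate at or above 50; inactive means mean and every replicate below 50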;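 further: strain carries kanamycin resistance gene driven by streptokinase promoter and grows in 40 µg/ml kanamycin; loss of luminescence reflects streptokinase promoter inhibition or plain growth inhibition; 0% = median of DMSO wells and 100% = positive control at its reference dose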
# T cruzi repl: blocks replication of Trypanosoma cruzi; T. cruzi beta-gal in NIH3T3, luminescence, 90 h; inhibition, % (no concentration beside the values); hit rate 1.4% among 300,000; AID 1885;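 active means mean inhibition across valid replicates above about 55%, limit read from the data; inconclusive means mean below that limit but half or more replicates reach it; inactive means mean below it, under half of replicates reach it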;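 further: signal also drops with host cell toxicity which is not excluded here; 0% = plate median of DMSO wells and 100% = zero luminescence signal; higher percent means less beta-gal luminescence so fewer parasites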
#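 System: NIH/3T3 fibroblasts plus reporter T. cruzi. Medium: DMEM plus 2% FBS. Probe or stimulus: 5000 reporter trypomastigotes per well. Compound: single 50 nL compound addition per well in DMSO. Incubation: co-culture of at least 90 h after 3 h attachment. Detection: GalScreen β-gal luminescence, detergent lysis, 60 min. Evaluation: parasite load inhibition, %.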
# Mdm2-MdmX conf: human Mdm2/MdmX binding inhibition, confirmed | shares compounds with Mdm2 MdmX PPI | luminescent assay | inhibition, % at 8 µM | hit rate 55% among 10,000 | AID 489028; in the data active means inhibition above about 40%
# FLuc counter: full-length luciferase inhibition in Mdm2/MdmX counter-screen; shares compounds with Mdm2 MdmX PPI; SaOS-2 full-length luciferase counterscreen, luminescence; inhibition, % at 8 µM; hit rate 77% among 6,200; AID 504607;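 active means mean inhibition at 8 µM reaching about 37%, which flags the compound as non-specific, limit read from the data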;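 further: p53-null SaOS-2 cells with luciferase driven by a doxycycline-inducible promoter; compound on cells about two nights before reading with doxycycline added after day one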
# An asterisk follows results filed as active; ? = inconclusive; . = no result shown. Shown are actives, neighbours in structure and some others; about 5.7% of the full set was active somewhere.
SMILES,CSC inhib,Mdm2 MdmX PPI,Beta cell apopt,Calb FLC,SKKanGAS inh,T cruzi repl,Mdm2-MdmX conf,FLuc counter
COc1ccc(/C=C2\CCCc3c2nc2ccccc2c3C(=O)OCC(=O)c2c(N)n(C)c(=O)n(C)c2=O)cc1,9.5,85.6*,10.7,6.7,18.6,67.6*,78.8*,44.4*
CC(O)CC(C)O (stereo not drawn),-0.7,16.0,2.5,.,.,.,.,.
Cc1ccc(-c2nn(-c3ccccc3)cc2/C=C/C(=O)Nc2nccs2)cc1,14.6,72.3*,6.6,-2.6,4.2,0.8,42.8*,37.4*
CCN(CC)S(=O)(=O)c1ccc(OC(C)C)c(NC(=O)c2c3c(nc4ccccc24)CCN(Cc2ccccc2)C3)c1,.,54.9*,13.5,-5.6,12.5,47.7,53.8*,79.9*
COc1cc(NC(=O)c2cc(-c3ccccc3Cl)on2)cc(OC)c1OC,49.5,65.1*,38.6,12.5,12.5,1.4,54.4*,52.1*
Cc1nc(SCc2nc3c([N+](=O)[O-])cccc3[nH]2)c2oc3ccccc3c2n1,.,58.4*,-7.4,.,.,.,14.5,.
Cn1nccc1C(=O)NC1CC(C)(C)Cc2c1cnn2-c1ccc(F)cc1 (stereo not drawn),-11.0,2.3,-0.4,3.4,-4.4,-24.1,.,.
COc1ccc(CCNC(=O)c2ccc3c(c2)OCCO3)cc1,-1.1,-64.1,-2.6,-21.9,8.9,8.2,.,.
COc1ccc(Cc2nc3c4c(ncn3n2)Oc2c(ccc3ccccc23)C4c2ccc(OC)c(OC)c2)cc1 (stereo not drawn),-0.7,13.1,-2.4,-0.9,12.9,33.6,.,.
Cc1ccc(-n2[nH]c(=O)c(-c3ccccn3)c2C)cc1,-12.7,79.0*,4.9,?,-25.6,-2.4,81.2*,54.2*
N/C(=N\OC(=O)c1cc(Br)ccc1Cl)c1ccccn1,-6.7,-102.9,.,?,3.3,10.5,.,.
CO/N=C\CC(=O)Nc1ccc(Oc2ccccc2)cc1,0.5,51.9*,-9.0,-38.4,2.5,-42.5,63.0*,73.3*
Cc1ccc(NC(=S)NNC(=S)Nc2ccc(C)cc2C)cc1,3.5,71.3*,-3.9,49.7,36.9,21.4,52.3*,93.7*
Cc1ccc(Sc2nc(C)c([N+](=O)[O-])c(C)c2C#N)cc1,57.7,24.1,.,-4.5,21.1,-5.8,.,.
COc1ccc(C2CN=NC23CCCc2ccccc2C3=O)cc1 (stereo not drawn),15.3,14.7,-2.0,3.5,4.2,-15.1,.,.
O=[N+]([O-])c1cc(C(F)(F)F)cc([N+](=O)[O-])c1NCCNC(=S)Nc1ccc(Cl)c(Cl)c1,107.2*,89.9*,.,0.3,101.8*,50.8,45.8*,54.6*
Cc1cccc(CCNC(=O)Cn2ncc3c([nH]c4ccccc43)c2=O)c1,12.3,23.6,3.9,11.3,-14.2,-18.9,.,.
O=C(N/N=C1\CC(c2ccccc2)Oc2ccccc21)c1cccnc1 (stereo not drawn),-0.4,52.5*,24.2,1.3,6.9,4.7,30.6,.
Cc1cccc(C)c1N(Cc1ccccc1F)S(C)(=O)=O,0.3,-11.5,0.1,0.4,0.0,-10.2,.,.
Cn1c(C(=O)NCCCN2CCN(c3ccccc3F)CC2)cc2c(=O)n(C)c3ccccc3c21,3.1,58.2*,0.4,10.4,10.1,21.1,28.1,.
O=S(=O)(NCc1cccnc1)c1ccc2ccccc2c1,.,9.5,3.0,17.4,-12.6,-6.5,.,.

# Compound activity (PubChem)
